Assay results from different studies.
Compare with care: the assays were run in different laboratories.

Structure (SMILES) | host | sample | route | dose | notes | Cmax
COc1ccc([C@@H]2CN(C(=O)[C@@H](O)CO)C[C@@]2(C)[C@@H](C)O)cc1OC1CN(c2ccc(C)cn2)C1 | human | plasma | oral | 5 mg | single dose, healthy volunteers | 213 ng/mL
FC(F)(F)c1ccc(CNc2ccc(Cc3c[nH]c4ncc(Cl)cc34)cn2)cn1 | human | plasma | oral | 1600 mg | multiple doses, patients | 8770 ng/mL
O=C(Nc1c(Cl)cncc1Cl)c1ccc(OC(F)F)c(OCC2CC2)c1 | human | plasma | oral | 0.375 mg | single dose, fasted | 9.2 ng/mL
CCCCC1=NC2(CCCC2)C(=O)N1Cc1ccc(-c2ccccc2S(=O)(=O)Nc2noc(C)c2C)c(COCC)c1 | human | plasma | oral | 800 mg | single dose, fed, healthy volunteers | 16200 ng/mL
COc1cc2c(Nc3ccc(Br)cc3F)ncnc2cc1OCC1CCN(C)CC1 | human | plasma | oral | 85 mg/m² | multiple doses, once daily, patients | 716 ng/mL
Cn1c(=O)oc2ccc(-c3ccc(C[C@@H](C#N)NC(=O)[C@@H]4CNCCCO4)cc3)cc21 | male human | plasma | oral | 35 mg | single dose, healthy volunteers | 668 nM
O=C(O)C[C@H](O)C[C@H](O)/C=C/c1c(C2CC2)nc2ccccc2c1-c1ccc(F)cc1 | human | plasma | oral | 2 mg | single dose, fasted, healthy volunteers, tablet | 36.4 ng/mL
Br.Cc1ccc(Sc2ccccc2N2CCNCC2)c(C)c1 | human | plasma | oral | 20 mg | multiple doses, steady state, healthy volunteers | 33 ng/mL
COCCOc1cnc2ccn([C@H](C)c3nnc4c(F)cc(-c5cnn(C)c5)cn34)c(=O)c2c1 | human | plasma | oral | 150 mg | multiple doses, once daily, patients | 2910 ng/mL
Cn1cc(-c2ccc(S(=O)(=O)[C@@H]3C[C@@H](C(=O)NC4(C#N)CC4)N(C(=O)C4(C(F)(F)F)CC4)C3)c(C(F)(F)F)c2)cn1 | human | plasma | oral | 10 mg | single dose, fasted, healthy volunteers | 81.3 ng/mL
CCc1nc2c(C)cc(N3CCN(CC(=O)N4CC(O)C4)CC3)cn2c1N(C)c1nc(-c2ccc(F)cc2)c(C#N)s1 | human | plasma | oral | 600 mg | single dose, fasted, healthy volunteers | 5800 ng/mL
NC(=O)c1cnc2[nH]ccc2c1N[C@@H]1[C@@H]2CC3C[C@H]1C[C@@](O)(C3)C2 | human | plasma | oral | 100 mg twice daily | multiple doses, patients | 256 ng/mL
CC(C)n1cc(C#N)c2cc(-n3cc(C(=O)O)cn3)ccc21 | male human | plasma | oral | 600 mg | single dose, fasted, healthy volunteers | 18200 ng/mL
COc1ccc(-n2nc(C(N)=O)c3c2C(=O)N(c2ccc(N4CCCCC4=O)cc2)CC3)cc1 | human | plasma | oral | 10 mg | healthy volunteers | 261 ng/mL
CCCOc1ccc([C@H]2CNC(=O)N2c2ccc3[nH]cnc3c2)cc1 | human | plasma | oral | 200 mg | single dose, fed, healthy volunteers | 565 ng/mL
CC(C)(Sc1ccncc1-c1ccc(C#N)c2ccccc12)C(=O)O | male human | plasma | oral | 40 mg | single dose, fasted, healthy volunteers | 760 ng/mL
CCCCC[C@H](O)CC[C@@H]1[C@H]2Cc3cccc(OCC(=O)O)c3C[C@H]2C[C@H]1O | human | plasma | inhaled | 36 µg | single dose, healthy volunteers | 0.87 ng/mL

Structure (SMILES) | host | sample | route | dose | notes | Cmax
C#Cc1cccc(Nc2ncnc3cc(OCCOC)c(OCCOC)cc23)c1 | human | plasma | oral | 50 mg | patients | 1170 nM
C=C(F)C(=O)N1CCN(c2nc(OC[C@@H]3CCCN3C)nc3c2CCN(c2cccc4cccc(Cl)c24)C3)C[C@@H]1CC#N | human | plasma | oral | 600 mg | single dose, fasted | 984 ng/mL
CO[C@H]1CC[C@H](N2C(=O)CNc3ncc(-c4ccc(C(C)(C)O)nc4)nc32)CC1 | human | plasma | oral | 60 mg | multiple doses, patients | 480 ng/mL
COc1cc(C(=O)NC2CCN(C)CC2)c(F)cc1Nc1ncc(C(F)(F)F)c(Oc2cccc3c2C(=O)N(C)C3)n1 | human | plasma | oral | 10 mg | single dose, patients | 44.8 nM
FC(F)(F)c1ccc(CNc2ccc(Cc3c[nH]c4ncc(Cl)cc34)cn2)cn1 | human | plasma | oral | 600 mg | single dose, fasted, healthy volunteers | 4220 ng/mL
CS(=O)(=O)CCNCc1ccc(-c2ccc3ncnc(Nc4ccc(OCc5cccc(F)c5)c(Cl)c4)c3c2)o1 | human | serum | oral | 1250 mg | single dose | 910 ng/mL
Cc1ccc(C(=O)N(CCCN)[C@@H](c2oc3cc(Cl)ccc3c(=O)c2Cc2ccccc2)C(C)C)cc1 | human | plasma | intravenous | 5 mg/m² | single dose, patients, infusion | 607 ng/mL
Nc1cc(C(F)(F)F)c(-c2cc(N3CCOCC3)nc(N3CCOCC3)n2)cn1 | human | plasma | oral | 25 mg/day | patients | 289 ng/mL
CC(C)(C(=O)N1CCOc2c(C#N)cncc2C1)C(F)F | human | plasma | oral | 20 mg | multiple doses, once daily | 250 ng/mL
NS(=O)(=O)NCCNc1nonc1C(=NO)Nc1ccc(F)c(Br)c1 | human | plasma | oral | 500 mg | multiple doses, twice daily, steady state, patients | 4820 nM
N#CN1C[C@H](n2nc(-c3ccc(Oc4ccc(Cl)cn4)cc3)c(C(N)=O)c2N)CCC12CC2 | human | plasma | oral | 600 mg | fasted | 1060 ng/mL
CO[C@@H]1[C@H](OC(=O)N2CC(CCN3CCOCC3)C2)CC[C@]2(CO2)[C@H]1[C@@]1(C)O[C@@H]1CC=C(C)C | human | plasma | subcutaneous | 0.6 mg | single dose, healthy volunteers | 2.28 ng/mL
CCn1c(=O)c(-c2cc(NC(=O)Nc3ccccc3)c(F)cc2Br)cc2cnc(NC)cc21 | human | plasma | oral | 200 mg | single dose, patients | 525 ng/mL
C[C@@]1(c2cc(NC(=O)c3ccc(C#N)cn3)ccc2F)C=CSC(N)=N1 | human | plasma | oral | 30 mg | single dose | 148 ng/mL
CCO[C@H]1CCN(Cc2c(OC)cc(C)c3[nH]ccc23)[C@H](c2ccc(C(=O)O)cc2)C1 | human | plasma | oral | 100 mg | multiple doses, twice daily, patients | 2640 ng/mL
CNC(=O)c1cc(Oc2ccc(NC(=O)Nc3cc(C(C)(C)C)nn3-c3ccc4ncccc4c3)c(F)c2)ccn1 | human | plasma | oral | 100 mg | multiple doses, twice daily | 114 ng/mL
CC(C)(O)c1ccccc1-c1ccc2[nH]c(/C=C/c3ccc(C(F)(F)F)cc3)nc2c1 | male human | plasma | oral | 225 mg | single dose, fasted, healthy volunteers | 525 ng/mL
